In the library only some 2.3% were active in any assay of this set; here they are far more common.
MEKK2 mut-MEK5: signal of MEK5 binding to mutant human MEKK2 PB1 domain; bead flow cytometry, Alexa488-MEK5 binding to MEKK2 mutant; percent response, % at 10 µM; hit rate 0.35% among 290,000; in the data active = percent response above about 24%, passing the limit was not always enough
MEKK3 PB1 HTS: modulators (inhibitors or enhancers) of MEK5 binding to human MEKK3 PB1 domain; Q99759; bead-based flow cytometry, Alexa488-MEK5 binding to MEKK3; actives lie on both sides; 0 = blocked by unlabeled MEK5, 100 = vehicle; binding response (% of control), % at 10 µM; hit rate 1.4% among 290,000;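 active = binding response more than 3 SD above or below the average of its plate-row segment, actives on both sides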;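 note: Alexa488 bead fluorescence after subtracting the streptavidin-only scavenger bead signal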
Target sequence (Q99759 whole entry, looked up, the tested form may be a part): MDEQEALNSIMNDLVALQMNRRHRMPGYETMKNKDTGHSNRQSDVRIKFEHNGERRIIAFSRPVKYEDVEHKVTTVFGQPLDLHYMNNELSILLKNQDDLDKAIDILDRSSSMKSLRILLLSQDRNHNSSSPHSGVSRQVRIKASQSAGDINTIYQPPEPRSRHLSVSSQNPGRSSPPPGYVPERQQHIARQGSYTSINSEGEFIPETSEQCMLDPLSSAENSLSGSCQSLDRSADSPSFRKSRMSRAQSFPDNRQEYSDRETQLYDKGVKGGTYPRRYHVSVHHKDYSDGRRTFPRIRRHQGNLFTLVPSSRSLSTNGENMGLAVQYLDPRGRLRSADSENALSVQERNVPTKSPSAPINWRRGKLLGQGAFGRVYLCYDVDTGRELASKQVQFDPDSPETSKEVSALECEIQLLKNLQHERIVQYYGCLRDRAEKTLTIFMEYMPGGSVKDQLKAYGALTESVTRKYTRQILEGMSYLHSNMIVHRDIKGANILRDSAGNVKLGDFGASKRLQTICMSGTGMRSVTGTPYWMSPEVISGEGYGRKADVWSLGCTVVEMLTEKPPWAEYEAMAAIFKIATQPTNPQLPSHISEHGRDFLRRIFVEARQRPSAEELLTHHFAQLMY
Arrestin-AP2 inh: human beta-arrestin and AP2 interaction inhibition. FITC-arrestin peptide / GST-AP2 beads, flow cytometry; AP2 beta2 appendage carries R879A mutation. inhibition, % at 10 µM. hit rate 0.31% among 340,000. AID 504490;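 active = inhibition above a set limit, near 3 SD of compounds lacking own fluorescence, cut at about 54% in these data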;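 note: plate controls were DMSO wells for no effect and 5 µM unlabelled arrestin peptide for full effect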
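Material – AP2 appendage R879A on GSH beads · Buffer or medium – PBS with 0.05% Tween 20 and 0.1% BSA · Probe or stimulus – fluorescein-tagged arrestin peptide at 50 nM final · Incubation – compound with beads 12 min RT, then probe 1 h RT · Detection – high-throughput flow cytometry of beads, ex 488, em 535 nm · Evaluation – percent response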
MEKK2 WT-MEK5: raises or lowers MEK5 binding to wildtype human MEKK2 PB1 domain; bead flow cytometry, Alexa488-MEK5 binding to MEKK2 WT; actives lie on both sides; binding response (% of control), % at 10 µM; hit rate 1.1% among 290,000; AID 1531; in the data active = binding response below about 67% or above about 130%
MEKK2wt confirm: raises or lowers MEK5 binding to wildtype human MEKK2, retest; hit rate 2.4% among 5,900; binding response (% of control), % at 10 µM; shares compounds with MEKK3 PB1 HTS; bead flow cytometry, Alexa488-MEK5 binding to MEKK2 WT; actives lie on both sides; AID 1892; in the data active = binding response below about 16% or above about 210%; inactive = in between
MEKK2mut confirm: signal of MEK5 binding to mutant human MEKK2, retest | shares compounds with MEKK3 PB1 HTS | bead flow cytometry, Alexa488-MEK5 binding to MEKK2 mutant | percent response, % at 10 µM | hit rate 2% among 5,900 | AID 1893; in the data active = percent response mostly above about 71%, no sharp cut-off; inactive = mostly below about 38%;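 note: higher means compound restores mutant binding toward wildtype level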
MEKK3-MEK5 inh: MEKK3-MEK5 PB1 inhibition, single concentration confirmation; hit rate 1.8% among 5,900; binding response (% of control), % at 10 µM; AID 1894; bead flow cytometry, Alexa488-MEK5 binding to MEKK3; active compounds read low; shares compounds with MEKK3 PB1 HTS;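 active = binding response below 72% of control, or above a set upper limit, though filed actives all read lower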;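 note: 100% = DMSO only wells and 0% = binding blocked by excess unlabeled MEK5; lower values mean stronger disruption of MEK5 binding to MEKK3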
An asterisk follows results filed as active; · = no result shown; [ ] = dose if it differs, or a comment.

SMILES	MEKK2 mut-MEK5	MEKK3 PB1 HTS	Arrestin-AP2 inh	MEKK2 WT-MEK5	MEKK2wt confirm	MEKK2mut confirm	MEKK3-MEK5 inh
COCc1[nH]nc2c1C1(C(=O)N(C)c3ccccc31)C(C#N)=C(N)O2 (stereo not given)	-5.0	79.0*[inhibitor]	-0.1	79.0	106.0	4.0	103.0
CC(C)CCNC(=O)/C=C/c1ccc(Br)cc1	-15.0	2.0*[inhibitor]	-12.2	2.0*[inhibitor]	93.0	-15.0	92.0
CCN1C(=O)/C(=C\N2CCCc3ccccc32)SC1=S	-5.0	100.0	-2.6	90.0	·	·	·
Nc1nonc1C(=O)NCCNCc1cc(Br)ccc1OCc1ccccc1F	-1.0	81.0	20.4	113.0	·	·	·
CC(C)Oc1ccc(C(=O)OCC(=O)c2ccc[nH]2)cc1	·	·	-0.6	·	·	·	·
COc1ccc(N2Cc3ccccc3C2=NC(=O)c2ccc(C)cc2)cc1OC	-5.0	100.0	2.4	90.0	·	·	·
Cc1ccc(-c2cn3cccnc3n2)cc1NC(=O)c1cccs1	0.0	133.0*	13.6	103.0	99.0	-1.0	99.0
COc1nc(NCCC2=CCCCC2)nc(OC)n1	4.0	124.0*	23.8	107.0	107.0	4.0	106.0
COc1cc2[nH]c3c(Cl)ncnc3c2cc1OC	1.0	71.0*[inhibitor]	27.5	94.0	108.0	14.0	103.0
Cc1cc(C)n(CCNC(=O)CC2C(=O)NCCN2Cc2ccccc2C(F)(F)F)n1 (stereo not given)	2.0	102.0	0.3	98.0	·	·	·
Cc1ccc(S(=O)(=O)NCc2ccc3c(c2)cc(C)n3C)cc1	-15.0	71.0*[inhibitor]	27.0	51.0*[inhibitor]	62.0	-9.0	82.0
COc1ccc(C(=O)N2CCC(C(=O)Nc3ccc4c(c3)OCO4)CC2)cc1	-1.0	101.0	-1.1	104.0	·	·	·
O=C(O)/C=C/C(=O)OC1CC2CCC1C2 (stereo not given)	29.0	134.0*	6.0	117.0	105.0	8.0	105.0
COc1ccccc1C(=O)NCC(=O)OCCCOC(=O)CNC(=O)c1ccccc1OC	3.0	101.0	-15.0	103.0	·	·	·
CC(NS(=O)(=O)c1ccccc1Cl)C1CC2CCC1C2 (stereo not given)	1.0	102.0	-1.8	100.0	·	·	·
COc1cc(/C=N/NC(=O)C2(O)c3ccccc3-c3ccccc32)ccc1O	0.0	148.0*	6.3	108.0	99.0	-11.0	100.0
CCOC(=O)c1c(NC(=O)c2ccc(N3C(=O)[C@@H]4[C@H](C3=O)[C@H]3C=C[C@@H]4C3)cc2)sc2c1CCCC2	0.0	145.0*	0.6	108.0	97.0	-4.0	100.0
COc1cc(/C=C2\SC(=O)N(CCN)C2=O)ccc1OS(=O)(=O)c1cc(C)ccc1C	14.0	97.0	14.3	178.0*	191.0	54.0	110.0
CCCCOc1ccc(C2OC34CCCCC3C(C#N)(C#N)C2(C#N)C(=N)O4)cc1 (stereo not given)	-3.0	98.0	-2.2	93.0	·	·	·
O=C(CCNC(=O)c1ccc([N+](=O)[O-])cc1)Oc1ccc(F)c(F)c1	·	·	-8.4	·	·	·	·
CCCn1c(C)cc(C(=O)CSc2nc3nc(C)cc(C)n3n2)c1C	1.0	135.0*	3.1	104.0	105.0	4.0	99.0

Compound activity as filed in PubChem.
